Source: ChEMBL document CHEMBL3588757, “Structure-based design, synthesis and biological testing of piperazine-linked bis-epipodophyllotoxin etoposide analogs” (Bioorg Med Chem, 2015)

Experiments:
OVCAR-8 [1] = experiment: Cytotoxicity against human OVCAR8 cells assessed as cell growth at 5 uM by SRB assay; assay type: functional; settings: read-out: Activity
BT-549 = experiment: Cytotoxicity against human BT549 cells assessed as cell growth at 0.5 uM by SRB assay; assay type: functional; settings: read-out: Activity
NCI-H522 = experiment: Cytotoxicity against human NCI-H522 cells assessed as cell growth at 0.05 uM by SRB assay; assay type: functional; settings: read-out: Activity
HOP-92 [2] = experiment: Cytotoxicity against human HOP92 cells assessed as cell growth at 0.05 uM by SRB assay; assay type: functional; settings: read-out: Activity
Procedure, shortened: (§1)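 Measured in the NCI-60 human tumour cell line panel using five-dose testing. Growth was recorded at each dose for each cell line, and a GI50 was derived for each line.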

[3] = Cytotoxicity against human Hs578T cells by SRB assay; assay type: functional; settings: Hs-578T; procedure, shortened: as §1
OVCAR-8 [4] = experiment: Cytotoxicity against human OVCAR8 cells by SRB assay; assay type: functional
Procedure, shortened: (§2)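 NCI-60 panel screen; 5-dose testing giving GI50 per cell line, plus a single 10 µM one-dose test. Method details not given beyond the NCI screen.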

KM12 [5] = experiment: Cytotoxicity against human KM12 cells assessed as cell growth at 0.05 uM by SRB assay; assay type: functional; settings: read-out: Activity
MDA-MB-231 = experiment: Cytotoxicity against human MDA-MB-231/ATCC cells assessed as cell growth at 50 uM by SRB assay; assay type: functional; settings: read-out: Activity
SK-OV-3 [6] = experiment: Cytotoxicity against human SKOV3 cells assessed as cell growth at 0.5 uM by SRB assay; assay type: functional; settings: read-out: Activity
OVCAR-3 = experiment: Cytotoxicity against human OVCAR3 cells assessed as cell growth at 0.005 uM by SRB assay; assay type: functional; settings: read-out: Activity
LOX IMVI = experiment: Cytotoxicity against human LOXIMVI cells assessed as cell growth at 0.005 uM by SRB assay; assay type: functional; settings: read-out: Activity
SNB-75 = experiment: Cytotoxicity against human SNB75 cells assessed as cell growth at 0.005 uM by SRB assay; assay type: functional; settings: read-out: Activity
K562 = experiment: Cytotoxicity against human K562 cells assessed as cell growth inhibition after 72 hrs by MTS assay; assay type: functional, cell-based; settings: K562, 72 h
TK-10 = experiment: Cytotoxicity against human TK10 cells by SRB assay; assay type: functional; procedure, shortened: as §2
RXF 393 = experiment: Cytotoxicity against human RXF393 cells by SRB assay; assay type: functional; procedure, shortened: as §2
NCI-H322M = experiment: Cytotoxicity against human NCI-H322M cells assessed as cell growth at 5 uM by SRB assay; assay type: functional; settings: read-out: Activity
MCF7 = experiment: Cytotoxicity against human MCF7 cells assessed as cell growth at 0.5 uM by SRB assay; assay type: functional; settings: read-out: Activity
SK-MEL-2 = experiment: Cytotoxicity against human SK-MEL-2 cells assessed as cell growth at 5 uM by SRB assay; assay type: functional; settings: read-out: Activity
UACC-62 [7] = experiment: Cytotoxicity against human UACC62 cells assessed as cell growth at 0.5 uM by SRB assay; assay type: functional; settings: read-out: Activity
SF-539 = experiment: Cytotoxicity against human SF539 cells assessed as cell growth at 5 uM by SRB assay; assay type: functional; settings: read-out: Activity
UACC-62 [8] = experiment: Cytotoxicity against human UACC62 cells assessed as cell growth at 0.05 uM by SRB assay; assay type: functional; settings: read-out: Activity
KM12 [9] = experiment: Cytotoxicity against human KM12 cells by SRB assay; assay type: functional; procedure, shortened: as §2
[10] = target: DNA topoisomerase 2-alpha (Homo sapiens) (UniProt P11388); experiment: Inhibition of full-length human recombinant topoisomerase 2-alpha mediated relaxation and cleavage of supercoiled pBR322 plasmid DNA to linear DNA by ethidium bromide staining based gel electrophoresis assay
Procedure, shortened: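 Recombinant full-length human topoisomerase IIα with supercoiled pBR322 DNA at 37 °C. Components mixed on ice before drug addition. Complexes trapped with SDS; products run on ethidium bromide gels. Linear DNA identified against a HindIII-linearized marker; repeated on three days.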

SF-268 = experiment: Cytotoxicity against human SF268 cells assessed as cell growth at 5 uM by SRB assay; assay type: functional; settings: read-out: Activity
UACC-257 = experiment: Cytotoxicity against human UACC257 cells by SRB assay; assay type: functional; procedure, shortened: as §2
786-0 = experiment: Cytotoxicity against human 786-0 cells assessed as cell growth at 0.005 uM by SRB assay; assay type: functional; settings: read-out: Activity
SW-620 [11] = experiment: Cytotoxicity against human SW620 cells assessed as cell growth at 5 uM by SRB assay; assay type: functional; settings: read-out: Activity
HCT-15 = experiment: Cytotoxicity against human HCT15 cells assessed as cell growth at 0.005 uM by SRB assay; assay type: functional; settings: read-out: Activity; procedure, shortened: as §1
NCI-H23 = experiment: Cytotoxicity against human NCI-H23 cells assessed as cell growth at 50 uM by SRB assay; assay type: functional; settings: read-out: Activity
SK-MEL-5 = experiment: Cytotoxicity against human SK-MEL-5 cells assessed as cell growth at 0.005 uM by SRB assay; assay type: functional; settings: read-out: Activity
HOP-92 [12] = experiment: Cytotoxicity against human HOP92 cells assessed as cell growth at 0.5 uM by SRB assay; assay type: functional; settings: read-out: Activity; procedure, shortened: as §1
CCRF-CEM = experiment: Cytotoxicity against human CCRF-CEM cells assessed as cell growth at 0.005 uM by SRB assay; assay type: functional; settings: read-out: Activity
IGROV-1 = experiment: Cytotoxicity against human IGROV1 cells assessed as cell growth at 0.05 uM by SRB assay; assay type: functional; settings: read-out: Activity; procedure, shortened: as §1
SN12C = experiment: Cytotoxicity against human SN12C cells by SRB assay; assay type: functional; procedure, shortened: as §2
SK-OV-3 [13] = experiment: Cytotoxicity against human SKOV3 cells by SRB assay; assay type: functional; procedure, shortened: as §2
HOP-62 = experiment: Cytotoxicity against human HOP62 cells assessed as cell growth at 0.005 uM by SRB assay; assay type: functional; settings: read-out: Activity; procedure, shortened: as §1
SW-620 [14] = experiment: Cytotoxicity against human SW620 cells assessed as cell growth at 0.05 uM by SRB assay; assay type: functional; settings: read-out: Activity
[15] = read-out: LC50 (the source's name)
[16] = read-out: pLC50 (the source's name) (converted)

Chain of DNA topoisomerase 2-alpha (Homo sapiens) (P11388 whole entry): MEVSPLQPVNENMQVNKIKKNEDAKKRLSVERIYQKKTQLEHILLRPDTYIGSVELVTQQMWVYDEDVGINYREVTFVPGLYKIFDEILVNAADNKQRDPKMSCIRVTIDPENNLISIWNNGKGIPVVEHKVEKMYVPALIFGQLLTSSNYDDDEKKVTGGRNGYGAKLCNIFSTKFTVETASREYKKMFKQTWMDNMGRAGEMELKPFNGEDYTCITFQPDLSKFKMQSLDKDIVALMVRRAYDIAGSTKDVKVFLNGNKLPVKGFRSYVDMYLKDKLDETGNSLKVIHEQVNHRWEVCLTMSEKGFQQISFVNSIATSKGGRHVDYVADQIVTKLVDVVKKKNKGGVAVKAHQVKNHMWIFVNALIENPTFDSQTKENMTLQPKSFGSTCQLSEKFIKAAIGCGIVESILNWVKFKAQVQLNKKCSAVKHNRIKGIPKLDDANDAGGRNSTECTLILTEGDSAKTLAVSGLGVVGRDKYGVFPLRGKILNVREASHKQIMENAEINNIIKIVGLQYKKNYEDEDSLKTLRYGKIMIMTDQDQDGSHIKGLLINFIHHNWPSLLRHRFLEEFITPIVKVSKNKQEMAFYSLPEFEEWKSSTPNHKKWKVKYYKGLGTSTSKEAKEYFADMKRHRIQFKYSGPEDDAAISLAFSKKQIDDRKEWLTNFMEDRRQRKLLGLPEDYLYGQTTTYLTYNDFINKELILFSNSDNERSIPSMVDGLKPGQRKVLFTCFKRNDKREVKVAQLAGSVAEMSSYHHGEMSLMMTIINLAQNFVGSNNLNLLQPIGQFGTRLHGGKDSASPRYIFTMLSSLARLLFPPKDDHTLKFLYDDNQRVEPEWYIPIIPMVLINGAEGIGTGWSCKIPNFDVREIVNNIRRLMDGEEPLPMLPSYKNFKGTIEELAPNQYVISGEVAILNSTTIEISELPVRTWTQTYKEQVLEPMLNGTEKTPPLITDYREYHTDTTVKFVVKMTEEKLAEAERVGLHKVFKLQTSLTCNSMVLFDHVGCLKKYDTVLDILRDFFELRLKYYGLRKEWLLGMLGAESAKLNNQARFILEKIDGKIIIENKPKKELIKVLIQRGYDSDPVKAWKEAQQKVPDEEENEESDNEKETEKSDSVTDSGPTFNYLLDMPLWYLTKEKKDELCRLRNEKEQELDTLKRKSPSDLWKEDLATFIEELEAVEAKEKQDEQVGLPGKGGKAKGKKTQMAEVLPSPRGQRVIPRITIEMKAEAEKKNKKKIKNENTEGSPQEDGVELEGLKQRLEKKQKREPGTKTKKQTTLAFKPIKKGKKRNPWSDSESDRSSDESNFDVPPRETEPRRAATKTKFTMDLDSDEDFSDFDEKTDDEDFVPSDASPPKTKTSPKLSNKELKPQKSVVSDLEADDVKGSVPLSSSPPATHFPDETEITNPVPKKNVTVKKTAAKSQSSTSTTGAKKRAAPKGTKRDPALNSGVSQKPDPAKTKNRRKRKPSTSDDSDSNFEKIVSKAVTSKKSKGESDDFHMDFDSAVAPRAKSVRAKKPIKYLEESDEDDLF

COc1cc([C@@H]2c3cc4c(cc3[C@@H](NC(=O)CN3CCN(CCCCCCN5CCN(CC(=O)N[C@@H]6c7cc8c(cc7[C@@H](c7cc(OC)c(O)c(OC)c7)[C@H]7C(=O)OC[C@@H]76)OCO8)CC5)CC3)[C@H]3COC(=O)[C@H]23)OCO4)cc(OC)c1O
growth at 5 µM (OVCAR-8 [1]): 92%
growth at 0.5 µM (BT-549): 62%
growth at 0.05 µM (NCI-H522): 99%
growth at 0.05 µM (HOP-92 [2]): 82%
GI50 ([3]; read-out: GI50): 8.93 µM
CC50 [3, 15]: > 50 µM
TGI ([3]; read-out: TGI): > 50 µM
GI50 ([3]; read-out: pGI50 (converted)): 8.91 µM
CC50 [3, 16]: > 50.1 µM
TGI ([3]; read-out: pTGI (converted)): > 50.1 µM
GI50 (OVCAR-8 [4]; read-out: GI50): 35.7 µM
CC50 (OVCAR-8 [4]; [15]): > 50 µM
TGI (OVCAR-8 [4]; read-out: TGI): > 50 µM
GI50 (OVCAR-8 [4]; read-out: pGI50 (converted)): 35.5 µM
CC50 (OVCAR-8 [4]; [16]): > 50.1 µM
TGI (OVCAR-8 [4]; read-out: pTGI (converted)): > 50.1 µM
growth at 0.05 µM (KM12 [5]): 103%
growth at 50 µM (MDA-MB-231): 13%
growth at 0.5 µM (SK-OV-3 [6]): 97%
growth at 0.005 µM (OVCAR-3): 110%
growth at 0.005 µM (LOX IMVI): 98%
growth at 0.005 µM (SNB-75): 75%
IC50 (K562): 0.041 µM
GI50 (TK-10; read-out: GI50): > 50 µM
CC50 (TK-10; [15]): > 50 µM
TGI (TK-10; read-out: TGI): > 50 µM
GI50 (TK-10; read-out: pGI50 (converted)): > 50.1 µM
CC50 (TK-10; [16]): > 50.1 µM
TGI (TK-10; read-out: pTGI (converted)): > 50.1 µM
GI50 (RXF 393; read-out: GI50): 9.33 µM
CC50 (RXF 393; [15]): > 50 µM
TGI (RXF 393; read-out: TGI): > 50 µM
GI50 (RXF 393; read-out: pGI50 (converted)): 9.33 µM
CC50 (RXF 393; [16]): > 50.1 µM
TGI (RXF 393; read-out: pTGI (converted)): > 50.1 µM
growth at 5 µM (NCI-H322M): 99%
growth at 0.5 µM (MCF7): 31%
growth at 5 µM (SK-MEL-2): 86%
growth at 0.5 µM (UACC-62 [7]): 70%
growth at 5 µM (SF-539): 12%
growth at 0.05 µM (UACC-62 [8]): 90%
GI50 (KM12 [9]; read-out: GI50): 3.79 µM
CC50 (KM12 [9]; [15]): > 50 µM
TGI (KM12 [9]; read-out: TGI): > 50 µM
GI50 (KM12 [9]; read-out: pGI50 (converted)): 3.8 µM
CC50 (KM12 [9]; [16]): > 50.1 µM
TGI (KM12 [9]; read-out: pTGI (converted)): > 50.1 µM
Effect on topoisomerase 2-alpha DNA cleavage (qualitative) [10]: Dose-dependent effect
growth at 5 µM (SF-268): 20%
GI50 (UACC-257; read-out: GI50): 18.9 µM
CC50 (UACC-257; [15]): > 50 µM
TGI (UACC-257; read-out: TGI): > 50 µM
GI50 (UACC-257; read-out: pGI50 (converted)): 19.1 µM
CC50 (UACC-257; [16]): > 50.1 µM
TGI (UACC-257; read-out: pTGI (converted)): > 50.1 µM
growth at 0.005 µM (786-0): 89%
growth at 5 µM (SW-620 [11]): 37%
growth at 0.005 µM (HCT-15): 90%
growth at 50 µM (NCI-H23): -6%
growth at 0.005 µM (SK-MEL-5): 97%
growth at 0.5 µM (HOP-92 [12]): 69%
growth at 0.005 µM (CCRF-CEM): 102%
growth at 0.05 µM (IGROV-1): 105%
GI50 (SN12C; read-out: GI50): 1.31 µM
CC50 (SN12C; [15]): > 50 µM
TGI (SN12C; read-out: TGI): > 50 µM
GI50 (SN12C; read-out: pGI50 (converted)): 1.32 µM
CC50 (SN12C; [16]): > 50.1 µM
TGI (SN12C; read-out: pTGI (converted)): > 50.1 µM
GI50 (SK-OV-3 [13]; read-out: GI50): 3.87 µM
CC50 (SK-OV-3 [13]; [15]): > 50 µM
TGI (SK-OV-3 [13]; read-out: TGI): > 50 µM
GI50 (SK-OV-3 [13]; read-out: pGI50 (converted)): 3.89 µM
CC50 (SK-OV-3 [13]; [16]): > 50.1 µM
TGI (SK-OV-3 [13]; read-out: pTGI (converted)): > 50.1 µM
growth at 0.005 µM (HOP-62): 95%
growth at 0.05 µM (SW-620 [14]): 91%
